Measurements from ChEMBL document CHEMBL3351414, “Novel 9'-substituted-noscapines: synthesis with Suzuki cross-coupling, structure elucidation and biological evaluation” (Eur J Med Chem, 2014).
pIC50: −log10 of the molar value. Calls of active or inactive are those of the source. The rule behind the calls is not given here.

Experiments:
HeLa [1] = experiment: Effect on PCM1 protein in human HeLa cells assessed as accumulation of pericentriolar material at 25 uM after 24 hrs by immunofluorescence microscopy; format: functional, cell-based
In short: (§1)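 After 24 h at 25 µM, HeLa cells were stained with anti-PCM1 and Alexa-conjugated secondary antibody, with phalloidin-tetramethylrhodamine B for actin and DAPI for nuclei. Cells were imaged by confocal microscopy at 60×.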

IGROV-1 = experiment: Antiproliferative activity against human IGROV1 cells assessed as reduction in cell viability after 72 hrs by MTT assay; format: functional, cell-based; settings: IGROV-1, 72 h
In short: (§2)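 Cells kept in RPMI-1640 (Jurkat, SEM, RS4;11) or DMEM (A549, HeLa, IGROV-1, HT-29) with 10% FBS plus penicillin/streptomycin. 8×10^3 cells per well were left 18 h at 37 °C in 5% CO2. Medium was then replaced with fresh medium holding graded compound concentrations from 10 mM DMSO stocks. Cells were incubated 72 h and viability read by MTT. IC50 is the mean ± SEM from dose–response curves of at least three independent experiments.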

LoVo = experiment: Antiproliferative activity against human LoVo cells assessed as reduction in cell viability after 72 hrs by MTT assay; format: functional, cell-based
Tubulin (Bos taurus) = Tubulin (Bos taurus) (UniProt Q6B856+Q862L2+Q862F3); experiment: Displacement of [3H]colchicine from bovine brain tubulin at 500 uM after 10 mins by liquid scintillation counting
Jurkat [2] = experiment: Cell cycle arrest in human Jurkat cells assessed as accumulation at G2/M phase at 10 to 25 uM after 24 hrs by flow cytometry; format: functional, cell-based
In short: (§3)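 5×10^5 HeLa or Jurkat cells exposed to graded compound concentrations for 24 h. Cells were fixed in ice-cold 70% ethanol, lysed with RNase A/0.1% Triton X-100 buffer and stained with propidium iodide. DNA content was read by flow cytometry. Phase percentages are mean ± SEM of three independent experiments.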

CA46 [3] = experiment: Antiproliferative activity against human CA46 cells assessed as reduction in cell viability after 72 hrs by MTT assay; format: functional, cell-based; settings: CA46, 72 h
HeLa [4] = experiment: Cell cycle arrest in human HeLa cells assessed as accumulation at G2/M phase at 10 to 25 uM after 24 hrs by flow cytometry; format: functional, cell-based; in short: as §3
Tubulin [5] = biological target: T1, Tubulin (Bos taurus, UniProt Q6B856+Q862L2+Q862F3); experiment: Inhibition of bovine brain tubulin assessed as extent of assembly preincubated for 15 mins by turbidimetry
In short: (§4)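 Bovine brain tubulin at 10 µM (1.0 mg/mL) in 0.8 M monosodium glutamate pH 6.6 with 4% DMSO and varying compound was preincubated 15 min at 30 °C, then chilled. GTP was added to 0.4 mM final and the temperature jumped from 0 to 30 °C. Turbidity was followed at 350 nm, scoring either maximum rate or extent of assembly at 20 min.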

PBL [6] = experiment: Cytotoxicity against resting human PBLs assessed as reduction in cell growth; format: cell-based
In short: (§5)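 Peripheral blood lymphocytes from healthy donors, tested either resting (no PHA) or PHA-stimulated. Value is the concentration reducing cell growth by 50%, mean ± SEM of three separate experiments.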

HeLa [7] = experiment: Effect on cell morphology in human HeLa cells at 25 uM after 24 hrs using phalloidin staining by confocal microscopy; format: functional, cell-based; in short: as §1
HeLa [8] = experiment: Cell cycle arrest in human HeLa cells assessed as accumulation at G2/M phase at 25 uM after 24 hrs by flow cytometry; format: functional; in short: as §3
Tubulin [9] = biological target: T1, Tubulin; experiment: Inhibition of bovine brain tubulin assessed as rate of assembly preincubated for 15 mins by turbidimetry; in short: as §4
HeLa [10] = experiment: Disruption of microtubule network in human HeLa cells assessed as induction of spherical morphology at 25 uM after 24 hrs by immunofluorescence microscopy; format: cell-based
In short: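 HeLa cells exposed 24 h at 25 µM, fixed in cold 4% formaldehyde for 15 min, and stained with anti-β-tubulin plus Alexa-conjugated secondary antibody, with DAPI counterstain. Cells were imaged by confocal microscopy.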

CCRF-CEM = experiment: Antiproliferative activity against human CEM cells assessed as reduction in cell viability after 72 hrs by MTT assay; format: functional, cell-based
HeLa [11] = experiment: Cell cycle arrest in human HeLa cells assessed as accumulation at G2/M phase after 24 hrs by flow cytometry; format: functional, cell-based; in short: as §3
HeLa [12] = experiment: Effect on cell morphology in human HeLa cells assessed as disorganization of actin filament at 25 uM after 24 hrs by confocal microscopy relative to control; format: functional, cell-based; in short: as §1
Jurkat [13] = experiment: Cell cycle arrest in human Jurkat cells assessed as accumulation at G2/M phase after 24 hrs by flow cytometry; format: functional, cell-based; in short: as §3
HeLa [14] = experiment: Antiproliferative activity against human HeLa cells assessed as reduction in cell viability after 72 hrs by MTT assay; format: functional, cell-based; in short: as §2
CA46 [15] = experiment: Cell cycle arrest in human CA46 cells assessed as accumulation at G2/M phase at 5 times IC50 by flow cytometry; format: functional
PBL [16] = experiment: Cytotoxicity against PHA-stimulated human PBLs assessed as reduction in cell growth; format: cell-based; in short: as §5
[17] = Antiproliferative activity against human SEM cells assessed as reduction in cell viability after 72 hrs by MTT assay; format: functional, cell-based; in short: as §2
[18] = Antiproliferative activity against human RS4:11 cells assessed as reduction in cell viability after 72 hrs by MTT assay; format: functional, cell-based; settings: RS4-11, 72 h; in short: as §2
HT-29 = experiment: Antiproliferative activity against human HT-29 cells assessed as reduction in cell viability after 72 hrs by MTT assay; format: functional, cell-based; settings: HT-29, 72 h; in short: as §2
CA46 [19] = experiment: Cell cycle arrest in human CA46 cells assessed as reduction in mitotic index by Giemsa staining method relative to control; format: functional; design: scale not given: the % may be the effect or the level left
In short: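 CA46 Burkitt lymphoma cells grown in RPMI 1640 with 17% FBS and 2 mM L-glutamine at 37 °C, 5% CO2, treated 16 h. Cells were swollen 10 min in half-strength PBS, fixed in 0.5% acetic acid–1.5% ethanol, then spread from 25% acetic acid/75% ethanol. Slides were Giemsa-stained. Mitotic cells were those with condensed chromosomes and no nuclear membrane, with ≥200 cells counted per condition.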

A549 = experiment: Antiproliferative activity against human A549 cells assessed as reduction in cell viability after 72 hrs by MTT assay; format: functional, cell-based; settings: A549, 72 h; in short: as §2
Jurkat [20] = experiment: Antiproliferative activity against human Jurkat cells assessed as reduction in cell viability after 72 hrs by MTT assay; format: functional, cell-based; in short: as §2

| pIC50 (LoVo) | inhibition (Tubulin (Bos taurus)) | IC50 (Tubulin [5]) | IC50 (Tubulin [9]) | pIC50 (CCRF-CEM) | pIC50 (HeLa [14]) | pIC50 (HT-29) | pIC50 (A549) | Structure (SMILES) | Activity (HeLa [1]) | pIC50 (IGROV-1) | pIC50 (PBL [6]) | pIC50 (PBL [16]) | pIC50 [17] | pIC50 [18] | further results |
| --- | --- | --- | --- | --- | --- | --- | --- | --- | --- | --- | --- | --- | --- | --- | --- |
| – | – | – | – | – | – | – | – | COC(=O)Nc1nc2cc(C(=O)c3cccs3)ccc2[nH]1 | Active | – | – | – | – | – | – |
| 4.53 | 38% | > 400 µM | 170 µM | 4.65 | 5.05 | 4.44 | < 4.00 | COc1cccc(-c2c3c(c(OC)c4c2OCO4)[C@H]([C@H]2OC(=O)c4c2ccc(OC)c4OC)N(C)CC3)c1 | Active | 4.24 | < 3.70 | < 3.70 | 4.89 | 5.15 | Activity (Jurkat [2]): Active; pIC50 (CA46 [3]): 4.70; Activity (HeLa [4]): Active; Activity (HeLa [7]): Active; Activity (HeLa [8]): >80%; Activity (HeLa [10]): 70%; Activity (HeLa [11]): Dose-dependent effect; Activity (HeLa [12]): Active; Activity (Jurkat [13]): Dose-dependent effect; Activity (CA46 [15]): >80%; Activity (CA46 [19]): 28% |
| 4.22 | – | – | – | 4.63 | 4.56 | 4.23 | 4.32 | COc1ccc2c(c1OC)C(=O)O[C@@H]2[C@H]1c2c(c(-c3ccc4ccccc4c3)c3c(c2OC)OCO3)CCN1C | – | 4.17 | < 3.70 | < 3.70 | 5.08 | 4.51 | pIC50 (Jurkat [20]): 4.70 |
| – | 44% | > 400 µM | 170 µM | – | – | – | – | COc1ccc2c(c1OC)C(=O)O[C@@H]2[C@H]1c2c(cc3c(c2OC)OCO3)CCN1C [NOSCAPINE] | – | – | – | – | – | – | – |
